The list is not random: actives were taken first. Their share in the collection is about 6%.
PostGolgi ctrl = growth inhibition of yeast control strain, primary screen, counter-screen for post-Golgi transport modulator project; inhibition, % at 10 µM; AID 738, 2007; 5% of 98,000 active; efflux-deficient yeast background strain, growth absorbance A615, 16 h
Ecoli WT expand = growth inhibitors of wild-type E. coli, primary screen, strain BW25113, expanded library, OD600; OD600 absorbance; growth inhibition, % at 100 µM; 0.15% of 98,000 active; AID 710, 2007;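 active = growth inhibition above about 50% at one test dose, limit read from the data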;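 also: growth measured after 20 h incubation at 37 °C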
Ecoli tolC = growth inhibitors of E. coli tolC mutant, primary screen, strain BW25113 ΔtolC::kan, 384-well. OD615. growth inhibition, % at 10 µM (by protocol). 2.2% of 65,000 active. AID 573, 2007;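 active = growth inhibition at or above a cutoff equal to the mean over every tested compound plus 3 SD, cut at about 60% in these data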;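 also: growth measured after 20 h incubation at 37 °C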
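Doses: one dose of 10 µM final / Material: E. coli BW25113 ΔtolC::kan, tolC deletion mutant strain / Buffer or medium: LB with kanamycin 50 µg/mL / Evaluation: percent growth inhibition / Detection: optical density read at 615 nm / Incubation: 37 °C, 20 h exposure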
EphB4 antag = EphB4-ephrin-B2 interaction antagonists, primary screen, biochemical, TNYL-RAW peptide probe, fluorescence polarization; inhibition, % at 7 µM; 0.15% of 97,000 active; EphB4 LBD / TNYL-RAW-Alexa532 peptide;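 active = inhibition above the screen-wide mean inhibition plus 3 SD, cut at about 15% in these data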;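 also: 0% = DMSO wells and 100% = excess unlabeled TNYL-RAW peptide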
PostGolgi yeast = phenotypic screen on post-Golgi transport, primary screen. post-Golgi transport phenotypic cell assay. inhibition, % at 10 µM. 0.9% of 98,000 active. AID 739, 2007;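 also: yeast cells grown in 1536-well plates; yeast grown about 18 h at 30C before absorbance read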
The depositor's hits bear a star. Rule as the data show it, unless noted: active = inhibition above about 30%; inactive = the rest.

How did CCOC(=O)c1c(-c2cccs2)csc1NC(C)=O do in these assays?
EphB4 antag: -2.6

How did O=[N+]([O-])c1ccc(NCCNS(=O)(=O)c2ccccc2)c(C(F)(F)F)c1 do in these assays?
PostGolgi ctrl: 12.9; Ecoli WT expand: 0.0; EphB4 antag: -3.9; PostGolgi yeast: -7.1

Results for COc1ccnc(Oc2ccc3ccccc3c2)c1C#N ?
PostGolgi ctrl: 6.5; Ecoli WT expand: 0.0; EphB4 antag: 9.4; PostGolgi yeast: -6.5

Results for O=C(CCCOc1ccccc1)Nc1ccncc1 ?
PostGolgi ctrl: -3.9; Ecoli WT expand: 5.0; Ecoli tolC: -2.2; PostGolgi yeast: -1.9

What do the screens show for `O=C(NCc1ccc(F)cc1)c1cnc(-c2ccccn2)nc1C(F)(F)F`?
PostGolgi ctrl: 6.5; Ecoli WT expand: 2.0; EphB4 antag: 0.2; PostGolgi yeast: 7.0

Results for Clc1ccc(-c2n[nH]c3c2CCC3)cc1Cl ?
PostGolgi ctrl: 69.2*; Ecoli WT expand: 3.0; EphB4 antag: 3.1; PostGolgi yeast: 101.0*

How did CCN1C(=O)c2ccc(C(=O)NCc3ccccc3)cc2C1=O do in these assays?
PostGolgi ctrl: 2.8; Ecoli WT expand: -5.0; Ecoli tolC: -2.2; EphB4 antag: -4.3; PostGolgi yeast: 41.7*

Results for COc1ccc(OC)c(S(=O)(=O)n2cnc3cc(C)c(C)cc32)c1 ?
PostGolgi ctrl: 30.1*; Ecoli WT expand: 0.0; Ecoli tolC: 94.3*; EphB4 antag: 1.2; PostGolgi yeast: 5.3

What do the screens show for `COc1cccc(Cn2c(C3CC3)nc3ccc(NC(=O)c4ccco4)cc3c2=O)c1`?
PostGolgi ctrl: 30.7*; Ecoli WT expand: -11.0; Ecoli tolC: 34.8; EphB4 antag: -5.7; PostGolgi yeast: 2.9

Results for COc1cc2c(cc1NC(=O)C(c1ccccc1)c1ccccc1)CCCC2 ?
PostGolgi ctrl: 5.4; Ecoli WT expand: -11.0; EphB4 antag: -10.1; PostGolgi yeast: -7.5

How did CCOC(=O)c1c(NC(=O)C(C)NCc2ccco2)sc2c1CCC(C)C2 (centres undefined) do in these assays?
PostGolgi ctrl: 14.2; Ecoli WT expand: 1.0; EphB4 antag: -0.9; PostGolgi yeast: -1.4

Results for CCCCN(CCCC)S(=O)(=O)c1ccc(NS(=O)(=O)c2ccc(NC(C)=O)cc2)cc1 ?
PostGolgi ctrl: -5.3; Ecoli WT expand: -12.0; EphB4 antag: -5.3; PostGolgi yeast: -2.1

What do the screens show for `O=C(O)c1cc2ccc3ccccc3c2oc1=O`?
EphB4 antag: -0.4

What do the screens show for `C(=C\c1ccccc1)/CSc1nnc(-c2ccccn2)n1Cc1ccco1`?
PostGolgi ctrl: 45.0*; Ecoli WT expand: -12.0; Ecoli tolC: 92.6*; EphB4 antag: 0.4; PostGolgi yeast: 2.2

Results for O=C(CP(=O)(c1ccccc1)c1ccccc1)Nn1cnnc1 ?
PostGolgi ctrl: -6.1; Ecoli WT expand: -10.0; Ecoli tolC: -11.9; EphB4 antag: 1.1; PostGolgi yeast: 6.4

What do the screens show for `O=S(=O)(c1ccc(Cl)c(Cl)c1)c1snnc1-c1ccccc1`?
PostGolgi ctrl: 52.2*; Ecoli WT expand: 6.0; EphB4 antag: 1.1; PostGolgi yeast: 24.6

How did O=C(c1n[nH]c(=O)c2ccccc12)N1CCN(C2c3ccccc3-c3ccccc32)CC1 do in these assays?
PostGolgi ctrl: 32.9*; Ecoli WT expand: -6.0; Ecoli tolC: 21.1; EphB4 antag: -1.8; PostGolgi yeast: 12.2

What do the screens show for `O=C(Nc1cccnc1)Nc1ccc(Br)cc1Cl`?
PostGolgi ctrl: 34.8*; Ecoli WT expand: 3.0; Ecoli tolC: 17.6; EphB4 antag: 9.7; PostGolgi yeast: -9.9

What do the screens show for `CC(C)C[C@H](NC(=O)OC(C)(C)C)c1nnc(SCc2cccc(F)c2)o1`?
PostGolgi ctrl: 3.2; Ecoli WT expand: -4.0; Ecoli tolC: 73.2*; EphB4 antag: 3.4; PostGolgi yeast: -11.5

Results for CC(=O)NCCn1c(SCc2ccc(C)cc2C)nc2ccccc2c1=O ?
PostGolgi ctrl: 33.4*; Ecoli WT expand: -4.0; EphB4 antag: 2.6; PostGolgi yeast: 0.0

How did CCOC(=O)c1nc(N2CCN(C(=O)OCC)CC2)c2c3c(sc2n1)CCCC3 do in these assays?
PostGolgi ctrl: 37.3*; Ecoli WT expand: 4.0; Ecoli tolC: 43.7; EphB4 antag: -5.3; PostGolgi yeast: 6.5
